Key:
Type in all cases: cell-based
[1] = molecular target: T1, Voltage-dependent T-type calcium channel subunit alpha-1G (Homo sapiens, UniProt O43497); experiment: Inhibition of T type calcium channel subunit alpha1G expressed in HEK293 cells assessed as effect on KCl-induced increase in intracellular calcium level at 10 uM by FDSS assay
Outline: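 HEK293 cells stably co-expressing α1G and Kir2.1 were plated at 40,000 cells/well and used the next day. Loaded 60 min at room temperature with 5 µM fluo3/AM plus 0.001% Pluronic F-127 in HEPES buffer (1.8 mM CaCl2, pH 7.4). Depolarized with 70 mM KCl in buffer containing 10 mM CaCl2; the rise in intracellular Ca2+ was read by fluorescence.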

[2] = molecular target: T1, Voltage-dependent T-type calcium channel subunit alpha-1G; experiment: Inhibition of T type calcium channel subunit alpha-1G expressed in HEK293 cells assessed as effect on T-type calcium currents at 10 uM by patch clamp method
[3] = molecular target: T1, Voltage-dependent T-type calcium channel subunit alpha-1G; experiment: Inhibition of T type calcium channel subunit alpha-1G expressed in HEK293 cells assessed as effect on T-type calcium currents by patch clamp method
Outline: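 Whole-cell patch clamp on HEK293 cells expressing α1G. Electrodes of 3-4 MΩ held internal solution (mM): 130 KCl, 11 EGTA, 5 Mg-ATP, 10 HEPES, pH 7.4. External solution (mM): 140 NaCl, 2 CaCl2, 10 HEPES, 10 glucose, pH 7.4. Currents evoked every 15 s by a 50 ms step from -100 to -30 mV. Read-out was peak current; IC50 from dose-response fits.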

[4] = molecular target: Voltage-dependent T-type calcium channel subunit alpha-1H (Homo sapiens) (UniProt O95180); experiment: Inhibition of T type calcium channel subunit alpha-1H expressed in Xenopus oocytes at 100 uM by FDSS assay; conditions: Oocyte
Voltage-dependent T-type calcium channel subunit alpha-1H (Homo sapiens), sequence (O95180 whole entry): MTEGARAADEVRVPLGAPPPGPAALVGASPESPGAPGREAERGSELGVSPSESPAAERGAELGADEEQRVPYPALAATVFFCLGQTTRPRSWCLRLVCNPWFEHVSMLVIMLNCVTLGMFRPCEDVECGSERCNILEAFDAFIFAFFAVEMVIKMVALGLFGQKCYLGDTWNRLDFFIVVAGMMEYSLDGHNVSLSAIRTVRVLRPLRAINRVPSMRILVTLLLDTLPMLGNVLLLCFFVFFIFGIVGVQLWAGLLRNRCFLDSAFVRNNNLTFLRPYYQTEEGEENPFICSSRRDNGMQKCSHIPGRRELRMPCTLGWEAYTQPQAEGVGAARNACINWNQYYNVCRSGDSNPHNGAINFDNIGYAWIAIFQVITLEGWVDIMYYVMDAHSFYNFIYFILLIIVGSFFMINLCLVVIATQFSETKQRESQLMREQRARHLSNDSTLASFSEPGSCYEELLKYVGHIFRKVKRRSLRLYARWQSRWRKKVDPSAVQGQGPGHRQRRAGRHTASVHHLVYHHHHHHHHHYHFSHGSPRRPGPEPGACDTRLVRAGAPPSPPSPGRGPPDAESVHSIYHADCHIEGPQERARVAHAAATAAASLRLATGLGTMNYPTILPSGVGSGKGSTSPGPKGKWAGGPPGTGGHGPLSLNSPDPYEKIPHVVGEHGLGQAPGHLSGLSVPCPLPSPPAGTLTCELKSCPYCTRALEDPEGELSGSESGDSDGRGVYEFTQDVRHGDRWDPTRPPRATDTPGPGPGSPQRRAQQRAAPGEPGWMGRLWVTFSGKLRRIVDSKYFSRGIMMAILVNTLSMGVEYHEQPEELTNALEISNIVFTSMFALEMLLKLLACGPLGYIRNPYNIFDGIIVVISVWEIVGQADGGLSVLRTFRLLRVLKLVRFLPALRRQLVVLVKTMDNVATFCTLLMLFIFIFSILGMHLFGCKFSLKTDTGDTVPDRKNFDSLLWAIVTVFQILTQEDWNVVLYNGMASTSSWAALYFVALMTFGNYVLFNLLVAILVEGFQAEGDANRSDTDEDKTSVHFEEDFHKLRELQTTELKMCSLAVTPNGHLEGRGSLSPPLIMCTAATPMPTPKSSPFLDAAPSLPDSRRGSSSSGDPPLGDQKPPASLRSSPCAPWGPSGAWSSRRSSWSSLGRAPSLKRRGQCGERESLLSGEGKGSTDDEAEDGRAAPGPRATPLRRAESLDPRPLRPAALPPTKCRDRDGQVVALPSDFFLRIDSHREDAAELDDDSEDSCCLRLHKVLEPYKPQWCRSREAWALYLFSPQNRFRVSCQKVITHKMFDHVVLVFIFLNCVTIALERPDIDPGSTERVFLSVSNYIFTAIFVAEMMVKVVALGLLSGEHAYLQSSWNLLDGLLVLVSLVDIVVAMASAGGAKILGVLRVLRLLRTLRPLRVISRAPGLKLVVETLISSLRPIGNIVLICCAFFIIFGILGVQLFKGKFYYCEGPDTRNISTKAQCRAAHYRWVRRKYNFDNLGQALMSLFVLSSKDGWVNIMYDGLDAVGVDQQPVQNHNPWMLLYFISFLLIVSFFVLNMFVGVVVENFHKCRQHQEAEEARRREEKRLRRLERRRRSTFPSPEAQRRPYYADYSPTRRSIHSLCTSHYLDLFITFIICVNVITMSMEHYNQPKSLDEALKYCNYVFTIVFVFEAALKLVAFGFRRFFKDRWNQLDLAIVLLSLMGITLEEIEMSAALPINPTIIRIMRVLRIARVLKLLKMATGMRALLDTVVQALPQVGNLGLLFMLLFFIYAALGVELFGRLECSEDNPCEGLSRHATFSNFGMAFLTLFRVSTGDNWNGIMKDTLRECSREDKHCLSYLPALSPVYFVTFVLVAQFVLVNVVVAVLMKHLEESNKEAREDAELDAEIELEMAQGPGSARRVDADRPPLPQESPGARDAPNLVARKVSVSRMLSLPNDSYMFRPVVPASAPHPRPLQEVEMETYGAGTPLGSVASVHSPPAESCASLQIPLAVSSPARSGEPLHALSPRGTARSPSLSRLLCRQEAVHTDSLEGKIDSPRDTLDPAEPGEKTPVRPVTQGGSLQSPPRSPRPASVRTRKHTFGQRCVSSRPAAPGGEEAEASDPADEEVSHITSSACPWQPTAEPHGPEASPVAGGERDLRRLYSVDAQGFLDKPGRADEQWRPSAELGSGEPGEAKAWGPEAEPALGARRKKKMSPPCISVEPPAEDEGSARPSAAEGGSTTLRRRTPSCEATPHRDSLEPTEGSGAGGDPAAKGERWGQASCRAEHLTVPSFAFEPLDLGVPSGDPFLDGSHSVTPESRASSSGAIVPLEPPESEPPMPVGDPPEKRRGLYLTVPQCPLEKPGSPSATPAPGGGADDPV

T1 sequence (O43497 whole entry): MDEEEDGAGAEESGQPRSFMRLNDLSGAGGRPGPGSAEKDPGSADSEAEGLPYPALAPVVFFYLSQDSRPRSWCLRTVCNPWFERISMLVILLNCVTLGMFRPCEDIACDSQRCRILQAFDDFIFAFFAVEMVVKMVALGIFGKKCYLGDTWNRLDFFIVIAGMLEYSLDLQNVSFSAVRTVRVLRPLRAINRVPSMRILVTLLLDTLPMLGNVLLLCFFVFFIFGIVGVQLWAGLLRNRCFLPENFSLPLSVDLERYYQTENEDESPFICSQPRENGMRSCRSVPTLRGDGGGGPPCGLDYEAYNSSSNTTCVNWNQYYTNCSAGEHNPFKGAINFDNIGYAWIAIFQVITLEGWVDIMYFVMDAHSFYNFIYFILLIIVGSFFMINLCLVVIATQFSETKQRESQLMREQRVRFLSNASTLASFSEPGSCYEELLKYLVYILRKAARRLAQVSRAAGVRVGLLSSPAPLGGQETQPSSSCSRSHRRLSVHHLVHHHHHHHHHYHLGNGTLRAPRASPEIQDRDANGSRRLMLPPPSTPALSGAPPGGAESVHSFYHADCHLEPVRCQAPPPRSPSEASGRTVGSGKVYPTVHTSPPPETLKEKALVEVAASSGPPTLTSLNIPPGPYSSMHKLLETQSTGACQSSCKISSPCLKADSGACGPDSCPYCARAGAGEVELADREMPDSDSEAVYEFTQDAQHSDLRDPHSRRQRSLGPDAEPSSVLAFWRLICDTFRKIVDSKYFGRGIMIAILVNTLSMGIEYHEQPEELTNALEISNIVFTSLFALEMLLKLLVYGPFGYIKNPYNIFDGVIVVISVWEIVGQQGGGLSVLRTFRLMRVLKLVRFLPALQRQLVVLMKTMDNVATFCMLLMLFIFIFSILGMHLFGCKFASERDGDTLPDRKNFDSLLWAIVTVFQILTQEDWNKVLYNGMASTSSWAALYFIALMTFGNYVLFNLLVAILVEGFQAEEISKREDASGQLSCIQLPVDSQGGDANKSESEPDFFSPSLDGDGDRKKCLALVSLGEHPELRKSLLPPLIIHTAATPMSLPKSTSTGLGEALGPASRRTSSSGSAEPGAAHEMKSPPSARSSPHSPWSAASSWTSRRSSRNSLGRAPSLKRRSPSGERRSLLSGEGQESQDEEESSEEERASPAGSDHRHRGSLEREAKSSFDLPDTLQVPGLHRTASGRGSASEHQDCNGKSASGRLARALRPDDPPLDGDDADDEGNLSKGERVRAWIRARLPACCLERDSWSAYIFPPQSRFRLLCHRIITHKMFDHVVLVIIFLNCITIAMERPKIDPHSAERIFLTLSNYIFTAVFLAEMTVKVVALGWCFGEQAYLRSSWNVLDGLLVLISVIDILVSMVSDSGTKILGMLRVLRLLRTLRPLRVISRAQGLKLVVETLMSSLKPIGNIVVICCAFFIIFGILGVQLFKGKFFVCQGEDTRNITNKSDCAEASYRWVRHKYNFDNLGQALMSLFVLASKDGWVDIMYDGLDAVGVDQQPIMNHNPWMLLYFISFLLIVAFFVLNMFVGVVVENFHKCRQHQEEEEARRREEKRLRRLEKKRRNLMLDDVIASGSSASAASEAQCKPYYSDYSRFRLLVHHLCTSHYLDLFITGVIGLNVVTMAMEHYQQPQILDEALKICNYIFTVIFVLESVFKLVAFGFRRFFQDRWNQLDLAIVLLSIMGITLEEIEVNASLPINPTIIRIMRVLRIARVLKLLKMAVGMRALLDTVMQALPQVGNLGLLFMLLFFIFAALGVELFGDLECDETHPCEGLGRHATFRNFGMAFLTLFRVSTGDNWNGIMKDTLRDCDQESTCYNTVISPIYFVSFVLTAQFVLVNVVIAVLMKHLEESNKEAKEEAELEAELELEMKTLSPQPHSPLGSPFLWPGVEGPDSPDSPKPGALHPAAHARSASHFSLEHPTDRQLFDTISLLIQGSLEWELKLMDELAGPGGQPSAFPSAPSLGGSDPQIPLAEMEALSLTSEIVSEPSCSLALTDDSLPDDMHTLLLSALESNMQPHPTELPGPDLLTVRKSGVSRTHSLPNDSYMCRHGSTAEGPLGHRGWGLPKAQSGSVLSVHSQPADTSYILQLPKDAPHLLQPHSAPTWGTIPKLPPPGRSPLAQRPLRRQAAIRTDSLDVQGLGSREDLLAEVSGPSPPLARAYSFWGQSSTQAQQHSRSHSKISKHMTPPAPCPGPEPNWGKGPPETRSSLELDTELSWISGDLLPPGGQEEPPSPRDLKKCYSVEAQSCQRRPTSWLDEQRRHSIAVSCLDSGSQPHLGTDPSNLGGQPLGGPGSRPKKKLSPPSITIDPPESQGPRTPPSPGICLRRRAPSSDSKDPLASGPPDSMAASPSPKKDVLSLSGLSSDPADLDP

Row | SMILES | inhibition [1] | inhibition [2] | IC50 [3] | inhibition [4]
1 | O=C(CCCN1CCN(Cc2ccc(Cl)cc2)CC1)Nc1ccc(F)cc1F | 48% |  |  | 
2 | O=C(CCN1CCN(Cc2ccc(Cl)c(Cl)c2)CC1)Nc1ccc(F)cc1F | 34.6% |  |  | 
3 | O=C(CCCN1CCN(Cc2ccc3c(c2)OCO3)CC1)Nc1ccc(Cl)cc1Cl | 49.8% | 88.1% | 1670 nM | 
4 | O=C(CCCN1CCN(c2ccccc2F)CC1)Nc1ccc(F)cc1F | 32.2% |  |  | 
5 | O=C(CCN1CCN(c2ccccc2Cl)CC1)Nc1ccc(F)cc1F | 28.4% |  |  | 
6 | O=C(CN1CCN(C(=O)CCCCN2CCN(c3ccc(F)cc3)CC2)CC1)Nc1ccccc1Cl | 34.9% |  |  | 
7 | O=C(CCCN1CCN(Cc2ccccc2)CC1)Nc1cc(Cl)c(Cl)c(Cl)c1 | 49.4% |  |  | 
8 | O=C(CCCN1CCN(Cc2c(F)cccc2Cl)CC1)Nc1ccc(Cl)cc1 | 39.8% | 72.8% | 3270 nM | 
9 | O=C(CN1CCN(C(=O)CCCCN2CCN(Cc3ccccc3)CC2)CC1)Nc1ccccc1Cl | 15.9% |  |  | 
10 | O=C(CCCN1CCN(c2cccc(Cl)c2)CC1)Nc1ccc(F)cc1F | 51% |  |  | 
11 | O=C(CCCN1CCN(Cc2ccc(Cl)cc2)CC1)Nc1ccc(Cl)cc1Cl | 61.3% | 91.1% | 280 nM | 
12 | O=C(CCCN1CCN(c2ccccc2F)CC1)Nc1cc(Cl)c(Cl)c(Cl)c1 | 20.1% |  |  | 
13 | CCN1CCN(CCCCC(=O)N2CCN(CC(=O)Nc3cccc(C(F)(F)F)c3)CC2)CC1 |  |  |  | 23.6%
14 | O=C(CCCCN1CCN(Cc2ccc(Cl)c(Cl)c2)CC1)N1CCN(c2ccccc2)CC1 | 56.2% | 73.8% | 2910 nM | 
15 | O=C(CCCN1CCN(c2cccc(Cl)c2)CC1)Nc1cc(Cl)c(Cl)c(Cl)c1 | 16.8% |  |  | 
16 | CN1CCN(CCCCC(=O)N2CCN(CC(=O)Nc3cccc(Cl)c3)CC2)CC1 |  |  |  | < 1%
17 | O=C(CCCN1CCN(Cc2cccc(Cl)c2)CC1)Nc1ccc(Cl)cc1 | 38.3% | 92.4% | 1800 nM | 
18 | O=C(CN1CCN(C(=O)CCCCN2CCN(Cc3ccc(Cl)cc3)CC2)CC1)Nc1ccccc1Cl | 26.2% |  |  | 
19 | CN1CCN(CCCCC(=O)N2CCN(CC(=O)Nc3cccc(C(F)(F)F)c3)CC2)CC1 |  |  |  | < 1%
20 | COc1ccccc1N1CCN(CCCC(=O)Nc2ccc(F)cc2F)CC1 | 33% |  |  | 
21 | O=C(CCCN1CCN(c2ccccc2)CC1)Nc1cc(Cl)c(Cl)c(Cl)c1 | 38.3% |  |  | 
22 | CCN1CCN(CCCCC(=O)N2CCN(CC(=O)Nc3cccc(Cl)c3)CC2)CC1 |  |  |  | 71.6%
23 | O=C(CCCN1CCN(c2ccc(F)cc2)CC1)Nc1cc(Cl)c(Cl)c(Cl)c1 | 20.7% |  |  | 
24 | O=C(CN1CCN(C(=O)CCCCN2CCN(Cc3cccc(Cl)c3)CC2)CC1)Nc1ccccc1Cl | 40.9% |  |  | 
25 | O=C(CCCN1CCN(Cc2ccccc2)CC1)Nc1ccc(Cl)cc1Cl | 44.9% | 79.3% | 3140 nM | 
26 | O=C(CCN1CCN(c2ccccc2F)CC1)Nc1ccc(F)cc1F | 30.3% |  |  | 
27 | O=C(CN1CCN(C(=O)CCCCN2CCN(c3ccccc3)CC2)CC1)Nc1cccc(Cl)c1 |  |  |  | 75.3%

Row | SMILES | inhibition [1] | inhibition [2] | IC50 [3] | inhibition [4]
28 | O=C(CCCN1CCN(c2cccc(Cl)c2)CC1)Nc1ccc(Cl)cc1Cl | 38.1% | 95.4% | 1010 nM | 
29 | O=C(CCN1CCN(Cc2c(F)cccc2Cl)CC1)Nc1ccc(F)cc1F | 29.7% |  |  | 
30 | O=C(CCCN1CCN(c2ccccc2)CC1)Nc1ccc(F)cc1F | 36.8% |  |  | 
31 | CCN1CCN(CCCCC(=O)N2CCN(CC(=O)Nc3cccc(C)c3)CC2)CC1 | -1.36% |  |  | 
32 | O=C(CCCN1CCN(Cc2cccc(Cl)c2)CC1)Nc1cc(Cl)c(Cl)c(Cl)c1 | 37% |  |  | 
33 | O=C(CCCN1CCN(Cc2ccc3c(c2)OCO3)CC1)Nc1ccc(Cl)cc1 | 33.4% | 81.9% | 2730 nM | 
34 | O=C(CCN1CCN(c2cccc(Cl)c2)CC1)Nc1ccc(F)cc1F | 26.4% |  |  | 
35 | O=C(CCCN1CCN(c2ccccc2)CC1)Nc1ccc(Cl)cc1 | 30.4% | 75.1% | 4470 nM | 
36 | O=C(CCN1CCN(c2ccccc2)CC1)Nc1ccc(F)cc1F | 33.2% |  |  | 
37 | COc1cccc(N2CCN(CCCCC(=O)N3CCN(CC(=O)Nc4ccccc4Cl)CC3)CC2)c1 | 26.1% |  |  | 
38 | O=C(CN1CCN(C(=O)CCCCN2CCN(c3ccccc3)CC2)CC1)Nc1ccccc1Cl | 25.2% |  |  | 
39 | O=C(CCCN1CCN(Cc2ccccc2)CC1)Nc1ccc(Cl)cc1 | 30.8% | 78% | 3520 nM | 
40 | O=C(CCCN1CCN(c2ccc(F)cc2)CC1)Nc1ccc(Cl)cc1 | 32.5% | 76.1% | 3490 nM | 
41 | COc1ccccc1N1CCN(CCC(=O)Nc2ccc(F)cc2F)CC1 | 37.1% |  |  | 
42 | O=C(CCCN1CCN(Cc2ccc(Cl)cc2)CC1)Nc1ccc(Cl)cc1 | 33.6% | 92.6% | 370 nM | 
43 | O=C(CCCN1CCN(c2ccc(Cl)cc2)CC1)Nc1ccc(Cl)cc1 | 48.3% | 94.6% | 2640 nM | 
44 | COc1ccccc1N1CCN(CCCC(=O)Nc2cc(Cl)c(Cl)c(Cl)c2)CC1 | 33.7% |  |  | 
45 | O=C(CCCN1CCN(Cc2ccc(Cl)c(Cl)c2)CC1)Nc1ccc(F)cc1F | 59.9% |  |  | 
46 | COc1cccc(N2CCN(CCC(=O)Nc3ccc(F)cc3F)CC2)c1 | 29.5% |  |  | 
47 | COc1ccccc1N1CCN(CCCC(=O)Nc2ccc(Cl)cc2)CC1 | 51.8% | 84.3% | 2610 nM | 
48 | O=C(CCCN1CCN(c2ccc(F)cc2)CC1)Nc1ccc(F)cc1F | 38.1% |  |  | 
49 | O=C(CCCN1CCN(c2ccccc2F)CC1)Nc1ccc(Cl)cc1Cl | 27.4% |  |  | 
50 | COc1cccc(N2CCN(CCCC(=O)Nc3ccc(F)cc3F)CC2)c1 | 40.6% |  |  | 
51 | O=C(CCCN1CCN(c2ccccc2F)CC1)Nc1ccc(Cl)cc1 | 36.1% | 79.2% | 3630 nM | 
52 | COc1cccc(N2CCN(CCCC(=O)Nc3cc(Cl)c(Cl)c(Cl)c3)CC2)c1 | 21.6% |  |  | 
53 | O=C(CCN1CCN(Cc2ccc(Cl)cc2)CC1)Nc1ccc(F)cc1F | 33.2% |  |  | 
54 | O=C(CCCCN1CCN(Cc2cccc(Cl)c2)CC1)N1CCN(c2ccccc2F)CC1 | 48.8% | 87.1% | 2440 nM | 

Row | SMILES | inhibition [1] | inhibition [2] | IC50 [3] | inhibition [4]
55 | O=C(CCCN1CCN(Cc2cccc(Cl)c2)CC1)Nc1ccc(Cl)cc1Cl | 50.8% | 87.3% | 1480 nM | 
56 | O=C(CCCN1CCN(c2ccccc2Cl)CC1)Nc1cc(Cl)c(Cl)c(Cl)c1 | 13.6% |  |  | 
57 | O=C(CCCN1CCN(Cc2c(F)cccc2Cl)CC1)Nc1cc(Cl)c(Cl)c(Cl)c1 | 35.1% |  |  | 
58 | O=C(CCCN1CCN(Cc2ccc(Cl)cc2)CC1)Nc1cc(Cl)c(Cl)c(Cl)c1 | 27.5% |  |  | 
59 | O=C(CCCN1CCN(c2ccccc2)CC1)Nc1ccc(Cl)cc1Cl | 38.5% | 76.2% | 4210 nM | 
60 | O=C(CCCN1CCN(c2ccccc2Cl)CC1)Nc1ccc(Cl)cc1 | 37.3% | 60.5% | 6010 nM | 
61 | COc1ccccc1N1CCN(CCCC(=O)Nc2ccc(Cl)cc2Cl)CC1 | 42.7% | 79.1% | 3340 nM | 
62 | COc1cccc(N2CCN(CCCC(=O)Nc3ccc(Cl)cc3Cl)CC2)c1 | 44.2% | 80.3% | 3810 nM | 
63 | O=C(CCCCN1CCN(Cc2ccc(Cl)cc2)CC1)N1CCN(c2ccccc2)CC1 | 50.4% | 79.7% | 3400 nM | 
64 | O=C(CCCCN1CCN(Cc2ccc(Cl)c(Cl)c2)CC1)Nc1ccccc1Cl | 55.9% | 91% | 1010 nM | 
65 | N#Cc1ccccc1N1CCN(CCCCC(=O)N2CCN(CC(=O)Nc3ccccc3Cl)CC2)CC1 | 7.38% |  |  | 
66 | COc1cccc(N2CCN(CCCC(=O)Nc3ccc(Cl)cc3)CC2)c1 | 40.6% | 84.1% | 2780 nM | 
67 | O=C(CCCN1CCN(Cc2c(F)cccc2Cl)CC1)Nc1ccc(F)cc1F | 38.9% |  |  | 
68 | O=C(CCCN1CCN(c2ccccc2Cl)CC1)Nc1ccc(F)cc1F | 42% |  |  | 
69 | O=C(CCCCN1CCN(Cc2ccc(Cl)cc2)CC1)N1CCN(c2ccccc2F)CC1 | 48.3% | 89.7% | 1810 nM | 
70 | O=C(CN1CCN(C(=O)CCCCN2CCN(c3ccccc3)CC2)CC1)Nc1cccc(C(F)(F)F)c1 |  |  |  | 53%
71 | O=C(CCCN1CCN(Cc2c(F)cccc2Cl)CC1)Nc1ccc(Cl)cc1Cl | 49.6% | 89.6% | 2400 nM | 
72 | O=C(CCCN1CCN(Cc2ccccc2)CC1)Nc1ccc(F)cc1F | 23.2% |  |  | 
73 | O=C(CCN1CCN(Cc2cccc(Cl)c2)CC1)Nc1ccc(F)cc1F | 34.7% |  |  | 
74 | O=C(CCN1CCN(Cc2ccccc2)CC1)Nc1ccc(F)cc1F | 21.1% |  |  | 
75 | O=C(CN1CCN(C(=O)CCCCN2CCN(c3ccccc3F)CC2)CC1)Nc1ccccc1Cl | 22.1% |  |  | 
76 | O=C(CCN1CCN(c2ccc(F)cc2)CC1)Nc1ccc(F)cc1F | 29.7% |  |  | 
77 | O=C(CCCN1CCN(Cc2cccc(Cl)c2)CC1)Nc1ccc(F)cc1F | 30.2% |  |  | 
78 | O=C(CCCN1CCN(Cc2ccc(Cl)c(Cl)c2)CC1)Nc1ccc(Cl)cc1Cl | 47.6% | 94.4% | 750 nM | 
79 | O=C(CCCCN1CCN(c2cccc(Cl)c2)CC1)Nc1ccccc1Cl | 54% | 93.2% | 1910 nM | 
